# Mcl1-Bid inh – disrupts binding of human Mcl-1 to Bid peptide; TR-FRET Mcl-1/Bid-Dy647 peptide binding, 1536-well; AID 1021; inhibition, % at 21.7 µM; Q07820; hit rate 0.97% among 220,000;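 active means compounds that cut the binding signal by more than half at the single screening dose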;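 further: His-tagged Mcl-1 with europium anti-His antibody binding Bid BH3 peptide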
# Target sequence (Q07820 whole entry, looked up): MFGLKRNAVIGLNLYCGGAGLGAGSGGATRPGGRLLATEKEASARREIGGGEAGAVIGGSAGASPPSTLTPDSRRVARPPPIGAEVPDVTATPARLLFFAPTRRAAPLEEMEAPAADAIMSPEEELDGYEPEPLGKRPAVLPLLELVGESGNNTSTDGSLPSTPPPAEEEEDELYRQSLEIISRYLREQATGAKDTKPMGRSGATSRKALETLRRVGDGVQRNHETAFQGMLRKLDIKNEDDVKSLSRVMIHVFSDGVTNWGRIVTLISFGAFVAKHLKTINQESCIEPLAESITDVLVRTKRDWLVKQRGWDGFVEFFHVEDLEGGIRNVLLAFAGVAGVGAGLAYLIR
# Mcl1 Noxa PPI – disrupts binding of human Mcl-1 to Noxa peptide. Q07820. TR-FRET Mcl-1/Noxa peptide binding, 2 h. inhibition, % at 21.7 µM. hit rate 1.5% among 220,000. AID 1022;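 active means compounds that cut the protein-peptide binding signal by more than 50% relative to plate controls in a single-dose test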;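 further: His-tagged Mcl-1 with rhodamine Noxa BH3 peptide and terbium anti-His antibody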
# Bim-Mcl-1 – human Bim-Mcl-1 interaction inhibition; Bead-based flow cytometry, Bim peptide-Mcl-1 binding; inhibition, % at 10 µM; hit rate 0.1% among 190,000; in the data active means inhibition above about 40%
# MCL1-BIM inh – MCL1-BIM-BH3 interaction inhibition (human). AID 2057. GST-MCL1 / FITC-Bim-BH3 fluorescence polarization. hit rate 0.68% among 320,000. inhibition, % at 10.9 µM;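 active means inhibition above the mean inhibition of all tested compounds plus 3 SD, set per campaign, cut at about 40% in these data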;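 further: higher means more loss of mP so more displacement of Bim peptide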
# T cell HTS – T cell immune modulation candidate | 2C CD8+ T cell-vesicle binding, flow cytometry; hits give low values | response (vesicle binding), % at 7 µM | hit rate 0.068% among 330,000;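 active means response, share of CD8 T cells binding vesicles, and their 90th percentile fluorescence all below set limits, cut at about 80% in these data, passing the limit was not always enough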;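 further: values below 100% mean blocked vesicle binding to the CD8+ T cells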
#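 Assay system: 2C TCR transgenic mouse naive CD8+ T cells, MACS-purified | Read-out: CD8+ gate FL2 mean fluorescence as % of same-row positive control | Signal: High-throughput flow cytometry with anti-B7-1 and anti-CD8 staining | Timing: Binding step 1.5 h, 37 °C, antibody labelling 20 min, ice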
# Pemphigus Ab inh – inhibitors of pemphigus antibody binding to human desmoglein-3; P32926; AID 588358; DSG3-coupled beads, scFv-anti-DSG3-GFP binding, flow cytometry; hits give low values; hit rate 0.48% among 310,000; binding (percent of control), % at 10 µM;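 active means binding more than 3 SD below its plate's average and above zero; inconclusive means below that plate limit but binding exactly zero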;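 further: hits lower antibody fragment binding to DSG3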
# BCLXL inh confirm – Bcl-xL (human) inhibition, MCL1 counter-screen confirmation; shares compounds with MCL1-BIM inh; GST-Bcl-xL / FITC-Bim BH3 peptide FP binding; inhibition, % at 10.9 µM; hit rate 54% among 1,700; AID 2166;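 active means inhibition above a cutoff equal to the mean inhibition of all tested compounds plus 3 SD, cut at about 30% in these data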
# Target sequence (Q07817 whole entry, looked up): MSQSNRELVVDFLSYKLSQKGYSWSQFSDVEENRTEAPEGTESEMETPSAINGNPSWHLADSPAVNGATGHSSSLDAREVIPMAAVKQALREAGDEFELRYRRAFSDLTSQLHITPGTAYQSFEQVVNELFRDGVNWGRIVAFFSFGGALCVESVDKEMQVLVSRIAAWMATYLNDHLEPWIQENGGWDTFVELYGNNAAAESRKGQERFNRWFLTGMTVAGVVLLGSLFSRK
# MCL1 inh confirm – confirmation of human MCL1 and BIM-BH3 interaction inhibitors. shares compounds with MCL1-BIM inh. GST-MCL1 / FITC-Bim-BH3 fluorescence polarization. inhibition, % at 10.9 µM. hit rate 61% among 1,700;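 active means inhibition above the average of all tested compounds plus 3 SD, cut at about 40% in these data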
# Numbers stand for hits; i = inactive; ? = inconclusive; nt = no result given; + = active, no number. Most compounds without a hit are left out; they make up all but 2.3% or so of the library.
SMILES,Mcl1-Bid inh,Mcl1 Noxa PPI,Bim-Mcl-1,MCL1-BIM inh,T cell HTS,Pemphigus Ab inh,BCLXL inh confirm,MCL1 inh confirm
CN1CCN(c2nc(N(C)C)oc(=O)c2C#N)CC1,i,i,i,i,i,i,nt,nt
CN1Cc2c(c(C#N)c(N)n(C)c2=S)CC1(C)C,i,i,i,103,i,i,144,185
CC(C)[C@@]1(NC(=O)[C@@H]2C=C3c4cccc5[nH]cc(c45)C[C@H]3N(C)C2)O[C@@]2(O)[C@@H]3CCCN3C(=O)[C@H](Cc3ccccc3)N2C1=O,i,i,i,nt,nt,nt,nt,nt
COC(=O)CNC(=O)c1cn(CCC#N)nc1-c1ccc(F)cc1,i,i,i,i,i,i,nt,nt
CN(C)[C@@H]1C(=O)C(C(N)=O)=C(O)[C@@]2(O)C(=O)C3=C(O)c4c(O)cccc4[C@@](C)(O)C3C[C@@H]12 (some centres not stated),nt,nt,nt,51,i,i,i,i
Cc1nccn1Cc1ccc(Cl)nc1,i,i,i,i,i,nt,nt,nt
Oc1c(Cl)c(Cl)c(Cl)c(Cl)c1Cl,nt,nt,nt,53,i,i,i,i
Cc1cc(OCC(=O)NCc2cccnc2)c2c3c(c(=O)oc2c1)CCCC3,nt,nt,nt,i,i,nt,nt,nt
C=CCn1c(O)c(C(C)=NCCN2CCOCC2)c(=O)[nH]c1=O,i,i,i,i,i,i,nt,nt
O=c1[nH]c(O)c(/C=C2\C=Nc3ccc(OCc4ccccc4)cc32)c(=O)[nH]1,nt,nt,nt,188,i,i,126,153
CCn1cc(C=C2C(=O)NC(=O)NC2=O)c2ccccc21,nt,nt,nt,148,i,i,112,123
O=c1[nH]c(=S)[nH]c(O)c1/C=C1/C=c2ccccc2=N1,nt,nt,nt,92,i,83,135,170
O=C1C(Cl)=CC(=Nc2ccc(O)cc2)C=C1Cl,nt,nt,nt,44,i,?,40,60
O=C(c1ccc2nc(-c3ccco3)c(-c3ccco3)nc2c1)N1CCC2(CC1)OCCO2,i,78,i,69,i,i,34,i
c1ccc(CN2Cc3ccccc3-n3nncc3C2)nc1,nt,nt,nt,nt,nt,i,nt,nt
CCOc1cccc(OCC)c2c(C)[n+](CC3CCCO3)c(C)c1-2 (configuration not stated),i,i,i,62,i,i,i,i
Nc1cc2nc3ccccc3nc2cc1N,i,51,nt,140,i,i,+,+
Cc1cccc2c1=NC(=O)/C(=C/c1c(O)[nH]c(=O)[nH]c1=O)C=2,i,i,i,i,i,nt,nt,nt
CC(C)[C@H]1C(=O)N2CCC[C@H]2[C@]2(O)O[C@](NC(=O)[C@@H]3C=C4c5cccc6[nH]cc(c56)C[C@H]4N(C)C3)(C(C)C)C(=O)N12,i,i,i,+,i,i,106,128
CC(=O)c1ccc2c(c1)C1C(Cl)C(Sc3ccccc3[N+](=O)[O-])CC1C(C(=O)O)N2 (configuration not stated),i,110,i,64,i,i,i,i
COc1ccc2c3c([nH]c2c1)C(C)=NCC3,i,i,i,i,i,nt,nt,nt
O=C1NC(=O)N(Cc2ccco2)C(=O)/C1=C/c1ccc(-c2cccc([N+](=O)[O-])c2)o1,i,93,i,43,i,i,i,62
CN1C[C@H](CO)C=C2c3cccc4[nH]cc(c34)C[C@H]21,i,i,i,79,i,i,65,87
CC1=C[C@@H]2c3cccc4[nH]cc(c34)C[C@H]2N(C)C1,nt,nt,nt,+,i,i,141,163
O=c1[nH]c2ccccc2n1CCCN1CCC(n2c(=O)[nH]c3cc(Cl)ccc32)CC1,i,i,i,54,i,i,i,i
SMILES,Mcl1-Bid inh,Mcl1 Noxa PPI,Bim-Mcl-1,MCL1-BIM inh,T cell HTS,Pemphigus Ab inh,BCLXL inh confirm,MCL1 inh confirm
CS(=O)(=O)N1CCN(C(=N)N[N+](=O)[O-])CC1,i,i,i,i,i,i,nt,nt
O=c1[nH]c(O)c(C=NCCc2ccccc2)c(=O)[nH]1,i,i,nt,i,i,i,nt,nt
C=CCN1C(=O)NC(=O)/C(=C\c2ccc(-c3ccccc3[N+](=O)[O-])o2)C1=O,i,i,i,i,i,i,nt,nt
CN1CCN(C(=O)OC2c3nccnc3C(=O)N2c2ccc(Cl)cn2)CC1 (configuration not stated),i,i,i,i,i,nt,nt,nt
O=C(O)c1cccc2c1NC(C(=O)O)C1CC(Sc3ccccc3[N+](=O)[O-])C(Cl)C21 (configuration not stated),i,94,i,100,i,73,50,106
CC(C)(C)c1ccc(O)c(CN2CCN(c3ccccc3)CC2)c1,i,i,i,i,i,nt,nt,nt
O=C1NC(=S)NC(=O)C1=Cc1ccc2c(c1)CCN2CCCCl,i,100,nt,74,i,58,i,i
CN[C@@H]1C[C@@H](c2ccc(Cl)c(Cl)c2)c2ccccc21,i,i,i,i,i,nt,nt,nt
Nc1c2c(nc3ccccc13)CCN(Cc1ccccc1)C2,nt,nt,nt,+,i,i,72,101
CC1=NCCc2c1[nH]c1cc(O)ccc21,nt,nt,nt,+,i,i,+,+
CC1CN(c2cc([N+](=O)[O-])ccc2Cl)CC(C)N1 (configuration not stated),i,i,i,i,i,i,nt,nt
